Laboratory results published in ChEMBL document CHEMBL5329174, “Discovery of benzoxazole-thiazolidinone hybrids as promising antibacterial agents against Staphylococcus aureus and Enterococcus species” (RSC Med Chem, 2023).
Values after ≈ are worked out from the molar mass of the structure shown.

Tests used:
Enterococcus faecium [1] = assay: Antibacterial activity against vancomycin-resistant Enterococcus faecium NR 31912 assessed as inhibition of bacterial growth
Staphylococcus aureus [2] = assay: Antibacterial activity against methicilin-resistant Staphylococcus aureus NRS 100 assessed as reduction in bacterial growth; assay type: functional
Procedure, shortened: (§1)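 CLSI broth microdilution in cation-supplemented Mueller–Hinton broth II. Starter cultures were grown overnight at 37 °C with shaking from a single MHA colony, then diluted by OD600 to ~10^6 CFU/mL. Compounds came from 10 mg/mL DMSO stocks and were tested two-fold from 64 to 0.5 mg/L. Plates were incubated 37 °C for 18–24 h. MIC was taken as the lowest concentration with no visible growth. Three independent runs, each in duplicate.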

Enterococcus faecalis [3] = assay: Antibacterial activity against vancomycin-susceptible Enterococcus faecalis NR 31887 assessed as inhibition of bacterial growth incubated for 18 to 24 hrs by broth microdilution assay; assay type: functional; conditions: time 18-24 hrs
Procedure, shortened: (§2)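 CLSI broth microdilution in cation-supplemented Mueller–Hinton broth II; overnight starter cultures (37 °C, shaking, 18–24 h) adjusted by OD600 to ~10^6 CFU/mL. Compounds dosed from DMSO stocks (10 mg/mL stock) as two-fold dilutions, 64–0.5 mg/L. Plates held 37 °C, 18–24 h. MIC = lowest concentration without visible growth. Three independent runs, each in duplicate.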

Enterococcus faecium [4] = assay: Antibacterial activity against vancomycin-resistant Enterococcus faecium NR 31909 assessed as inhibition of bacterial growth
Enterococcus faecalis [5] = assay: Antibacterial activity against vancomycin-susceptible Enterococcus faecalis NR 31886 assessed as inhibition of bacterial growth incubated for 18 to 24 hrs by broth microdilution assay; assay type: functional; conditions: time 18-24 hrs
Procedure, shortened: as §2

Staphylococcus aureus [6] = assay: Antibacterial activity against Staphylococcus aureus ATCC 29213 assessed as reduction in bacterial growth; assay type: functional
Procedure, shortened: as §2

Staphylococcus aureus [7] = assay: Antibacterial activity against methicilin-resistant Staphylococcus aureus NRS 191 assessed as reduction in bacterial growth; assay type: functional
Procedure, shortened: as §1

Staphylococcus aureus [8] = assay: Antibacterial activity against methicilin-resistant Staphylococcus aureus NRS 186 assessed as reduction in bacterial growth; assay type: functional
Procedure, shortened: as §1

Enterococcus faecium [9] = assay: Antibacterial activity against vancomycin-resistant Enterococcus faecium NR 31903 assessed as inhibition of bacterial growth
[10] = Cytotoxicity against african green monkey Vero cells assessed as reduction in cell viability incubated for 72 hrs by MTT assay; assay type: toxicity, cell-based; conditions: chlorocebus sabaeus
Procedure, shortened: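 Vero (ATCC CCL-81) cells seeded at ~10^3 per well, 37 °C, 5% CO2. After 24 h, compound added at 100–12.5 μg/mL for 72 h. MTT then given for 4 h at 37 °C, formazan dissolved in DMSO, absorbance read at 540 nm. CC50 taken as the concentration giving 50% viability loss; doxorubicin as positive control; triplicate.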

Pseudomonas aeruginosa = assay: Antibacterial activity against Pseudomonas aeruginosa ATCC 27853 assessed as reduction in bacterial growth; assay type: functional
Procedure, shortened: as §2

Staphylococcus aureus [11] = assay: Antibacterial activity against methicilin-resistant Staphylococcus aureus NRS 198 assessed as reduction in bacterial growth; assay type: functional
Procedure, shortened: as §1

Staphylococcus aureus [12] = assay: Antibacterial activity against methicilin-resistant Staphylococcus aureus NRS 194 assessed as reduction in bacterial growth; assay type: functional
Procedure, shortened: as §1

Staphylococcus aureus [13] = assay: Antibacterial activity against vancomycin-resistant Staphylococcus aureus VRS 12 assessed as reduction in bacterial growth; assay type: functional
Procedure, shortened: as §1

Enterococcus faecalis [14] = assay: Antibacterial activity against vancomycin-susceptible Enterococcus faecalis NR 31885 assessed as inhibition of bacterial growth incubated for 18 to 24 hrs by broth microdilution assay; assay type: functional; conditions: time 18-24 hrs
Procedure, shortened: as §2

Staphylococcus aureus [15] = assay: Antibacterial activity against vancomycin-resistant Staphylococcus aureus VRS 4 assessed as reduction in bacterial growth; assay type: functional
Procedure, shortened: as §1

Acinetobacter baumannii = assay: Antibacterial activity against Acinetobacter baumannii BAA-1605 assessed as reduction in bacterial growth; assay type: functional
Procedure, shortened: as §2

Staphylococcus aureus [16] = assay: Bactericidal activity against Staphylococcus aureus ATCC 29213 incubated for 24 hrs by time-kill assay; assay type: functional, organism-based
Procedure, shortened: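 Time-kill: S. aureus ATCC 29213 at ~10^6 CFU/mL in MHBII, exposed to 1× and 10× MIC, 37 °C with shaking for 24 h. Surviving CFU/mL plotted over time; mean of replicate experiments in duplicate.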

[17] = Selectivity index, ratio of CC50 for cytotoxicity against african green monkey Vero cells assessed as reduction in cell viability to MIC for antibacterial activity against Staphylococcus aureus ATCC 29213 assessed as reduction in bacterial growth; assay type: toxicity, cell-based; conditions: read-out: Selectivity Index
Staphylococcus aureus [18] = assay: Antibacterial activity against methicilin-resistant Staphylococcus aureus NRS 192 assessed as reduction in bacterial growth; assay type: functional
Procedure, shortened: as §1

Staphylococcus aureus [19] = assay: Antibacterial activity against methicilin-resistant Staphylococcus aureus NRS 129 assessed as reduction in bacterial growth; assay type: functional
Procedure, shortened: as §1

Staphylococcus aureus [20] = assay: Antibacterial activity against methicilin-resistant Staphylococcus aureus NRS 119 assessed as reduction in bacterial growth; assay type: functional
Procedure, shortened: as §1

Klebsiella pneumoniae = assay: Antibacterial activity against Klebsiella pneumoniae BAA-1705 assessed as reduction in bacterial growth; assay type: functional
Procedure, shortened: as §2

Enterococcus faecalis [21] = assay: Antibacterial activity against vancomycin-susceptible Enterococcus faecalis NR 31888 assessed as inhibition of bacterial growth incubated for 18 to 24 hrs by broth microdilution assay; assay type: functional; conditions: time 18-24 hrs
Procedure, shortened: as §2

Staphylococcus aureus [22] = assay: Antibacterial activity against vancomycin-resistant Staphylococcus aureus VRS 1 assessed as reduction in bacterial growth; assay type: functional
Procedure, shortened: as §1

Staphylococcus aureus [23] = assay: Antibacterial activity against methicilin-resistant Staphylococcus aureus NRS 193 assessed as reduction in bacterial growth; assay type: functional
Procedure, shortened: as §1

Escherichia coli = assay: Antibacterial activity against Escherichia coli ATCC 25922 assessed as reduction in bacterial growth; assay type: functional
Procedure, shortened: as §2

Enterococcus faecalis [24] = assay: Antibacterial activity against vancomycin-susceptible Enterococcus faecalis NR 31884 assessed as inhibition of bacterial growth incubated for 18 to 24 hrs by broth microdilution assay; assay type: functional; conditions: time 18-24 hrs
Procedure, shortened: as §2

SMILES | MIC (Enterococcus faecium [1]) [µg/mL] | MIC (Staphylococcus aureus [2]) [µg/mL] | MIC (Enterococcus faecalis [3]) [µg/mL] | MIC (Enterococcus faecium [4]) [µg/mL] | MIC (Enterococcus faecalis [5]) [µg/mL] | MIC (Staphylococcus aureus [6]) [µg/mL] | MIC (Staphylococcus aureus [7]) [µg/mL] | MIC (Staphylococcus aureus [8]) [µg/mL] | MIC (Enterococcus faecium [9]) [µg/mL] | CC50 at 72 h [10] [µg/mL] | MIC (Pseudomonas aeruginosa) [µg/mL] | MIC (Staphylococcus aureus [11]) [µg/mL] | MIC (Staphylococcus aureus [12]) [µg/mL] | MIC (Staphylococcus aureus [13]) [µg/mL] | MIC (Enterococcus faecalis [14]) [µg/mL] | MIC (Staphylococcus aureus [15]) [µg/mL] | MIC (Acinetobacter baumannii) [µg/mL] | selectivity ratio [17] | MIC (Staphylococcus aureus [18]) [µg/mL] | MIC (Staphylococcus aureus [19]) [µg/mL] | also measured
O=C1N/C(=N\c2nc3ccccc3o2)S/C1=C\c1cc(Cl)ccc1O | 0.125 (≈ 0.336 µM) | 0.5 (≈ 1.34 µM) | 2 (≈ 5.38 µM) | 0.125 (≈ 0.336 µM) | 4 (≈ 10.8 µM) | 1 (≈ 2.69 µM) | 0.5 (≈ 1.34 µM) | 0.5 (≈ 1.34 µM) | 1 (≈ 2.69 µM) | > 20 | > 64 | 1 (≈ 2.69 µM) | 1 (≈ 2.69 µM) | 0.5 (≈ 1.34 µM) | 4 (≈ 10.8 µM) | 1 (≈ 2.69 µM) | > 64 | > 20 | 1 (≈ 2.69 µM) | 0.5 (≈ 1.34 µM) | Activity (Staphylococcus aureus [16]): Dose-Dependent Effect; MIC (Staphylococcus aureus [20]): 1 µg/mL (≈ 2.69 µM); MIC (Klebsiella pneumoniae): > 64 µg/mL; MIC (Enterococcus faecalis [21]): 4 µg/mL (≈ 10.8 µM); MIC (Staphylococcus aureus [22]): 1 µg/mL (≈ 2.69 µM); MIC (Staphylococcus aureus [23]): 1 µg/mL (≈ 2.69 µM); MIC (Escherichia coli): > 64 µg/mL; MIC (Enterococcus faecalis [24]): 4 µg/mL (≈ 10.8 µM)
COc1cc(/C=C2\S/C(=N/c3nc4ccccc4o3)NC2=O)ccc1O | 0.25 (≈ 0.68 µM) | 2 (≈ 5.44 µM) | 16 (≈ 43.6 µM) | 0.25 (≈ 0.68 µM) | 16 (≈ 43.6 µM) | 2 (≈ 5.44 µM) | 2 (≈ 5.44 µM) | 2 (≈ 5.44 µM) | 4 (≈ 10.9 µM) | > 40 | > 64 | 4 (≈ 10.9 µM) | 4 (≈ 10.9 µM) | 2 (≈ 5.44 µM) | 16 (≈ 43.6 µM) | 4 (≈ 10.9 µM) | > 64 | > 20 | 4 (≈ 10.9 µM) | 4 (≈ 10.9 µM) | MIC (Staphylococcus aureus [20]): 4 µg/mL (≈ 10.9 µM); MIC (Klebsiella pneumoniae): > 64 µg/mL; MIC (Enterococcus faecalis [21]): 16 µg/mL (≈ 43.6 µM); MIC (Staphylococcus aureus [22]): 4 µg/mL (≈ 10.9 µM); MIC (Staphylococcus aureus [23]): 4 µg/mL (≈ 10.9 µM); MIC (Escherichia coli): > 64 µg/mL; MIC (Enterococcus faecalis [24]): 16 µg/mL (≈ 43.6 µM)
O=C1N/C(=N\c2nc3ccccc3o2)S/C1=C\c1ccc(O)cc1 | 0.25 (≈ 0.741 µM) | 1 (≈ 2.96 µM) | 8 (≈ 23.7 µM) | 0.25 (≈ 0.741 µM) | 16 (≈ 47.4 µM) | 2 (≈ 5.93 µM) | 2 (≈ 5.93 µM) | 1 (≈ 2.96 µM) | 4 (≈ 11.9 µM) | > 40 | > 64 | 2 (≈ 5.93 µM) | 2 (≈ 5.93 µM) | 2 (≈ 5.93 µM) | 16 (≈ 47.4 µM) | 2 (≈ 5.93 µM) | > 64 | > 20 | 2 (≈ 5.93 µM) | 2 (≈ 5.93 µM) | MIC (Staphylococcus aureus [20]): 2 µg/mL (≈ 5.93 µM); MIC (Klebsiella pneumoniae): > 64 µg/mL; MIC (Enterococcus faecalis [21]): 16 µg/mL (≈ 47.4 µM); MIC (Staphylococcus aureus [22]): 2 µg/mL (≈ 5.93 µM); MIC (Staphylococcus aureus [23]): 2 µg/mL (≈ 5.93 µM); MIC (Escherichia coli): > 64 µg/mL; MIC (Enterococcus faecalis [24]): 16 µg/mL (≈ 47.4 µM)
O=C1N/C(=N\c2nc3ccccc3o2)S/C1=C\c1cc(Br)ccc1O | 0.125 (≈ 0.3 µM) | 0.5 (≈ 1.2 µM) | 2 (≈ 4.8 µM) | 0.125 (≈ 0.3 µM) | 4 (≈ 9.61 µM) | 1 (≈ 2.4 µM) | 0.5 (≈ 1.2 µM) | 0.5 (≈ 1.2 µM) | 1 (≈ 2.4 µM) | > 20 | > 64 | 1 (≈ 2.4 µM) | 1 (≈ 2.4 µM) | 0.5 (≈ 1.2 µM) | 4 (≈ 9.61 µM) | 1 (≈ 2.4 µM) | > 64 | > 20 | 1 (≈ 2.4 µM) | 0.5 (≈ 1.2 µM) | Activity (Staphylococcus aureus [16]): Dose-Dependent Effect; MIC (Staphylococcus aureus [20]): 1 µg/mL (≈ 2.4 µM); MIC (Klebsiella pneumoniae): > 64 µg/mL; MIC (Enterococcus faecalis [21]): 4 µg/mL (≈ 9.61 µM); MIC (Staphylococcus aureus [22]): 1 µg/mL (≈ 2.4 µM); MIC (Staphylococcus aureus [23]): 1 µg/mL (≈ 2.4 µM); MIC (Escherichia coli): > 64 µg/mL; MIC (Enterococcus faecalis [24]): 4 µg/mL (≈ 9.61 µM)
